Data on 2 compounds can be found in ChEMBL document CHEMBL4428027, “3-Hydroxypyrimidine-2,4-diones as Selective Active Site Inhibitors of HIV Reverse Transcriptase-Associated RNase H: Design, Synthesis, and Biochemical Evaluations” (J Med Chem, 2016).

Molecules are shown by their SMILES. Calls of active or inactive are those of the source. The calls are words filed in the database; no cut-off is given here.

The target in data set [1] is Human immunodeficiency virus type 1 reverse transcriptase (Human immunodeficiency virus 1) (UniProt Q72547). Briefly: Inhibition of HIV1 polymerase activity of reverse transcriptase using poly(rA)-oligo(dT)16 and [3H]-TTP up to 25 uM incubated for 20 mins by liquid scintillation spectrometry. The gist of the method:
(§1)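 Reaction mix: 10 µM [3H]-TTP, 40 nM poly(rA)-oligo(dT)16, 50 mM Tris-HCl pH 7.4 (37°C), 60 mM KCl, 5 mM MgCl2. Started with 10 nM RT; 20 min at 37°C. Quenched in ice-cold 10% TCA with 20 mM sodium pyrophosphate, then glass-fibre filtered and washed with TCA and ethanol. Label incorporation read by liquid scintillation.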

The target is the same in data set [2]. Particulars: up to 25 µM.
Data set [3] has the same target. Briefly: Inhibition of RNase H activity of full length recombinant HIV1 reverse transcriptase assessed as reduction in RNA 5'-end directed cleavage up to 25 uM using HTS3 substrate.
The target of data set [4] is T1, Human immunodeficiency virus type 1 reverse transcriptase (Human immunodeficiency virus 1, UniProt Q72547). Briefly: Inhibition of polymerase activity of HIV1 reverse transcriptase using poly(rA)-oligo(dT)16 and [3H]-TTP incubated for 20 mins by liquid scintillation spectrometry. A digest of the protocol:
as §1

Data set [5] addresses T1, Human immunodeficiency virus type 1 reverse transcriptase. Kind of data set: Inhibition of RNase H activity of full length recombinant HIV1 reverse transcriptase assessed as reduction in DNA 3'-end cleavage using HTS2 substrate. The gist of the method: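 Recombinant p66/p51 RT heterodimer. Fluorescent RNA/DNA duplex substrate HTS-2 reports DNA 3′-end-directed (polymerase-dependent) cleavage. IC50 is the mean of at least three independent experiments.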

For data set [6] the target is unchanged. Kind of data set: Inhibition of RNase H activity of full length recombinant HIV1 reverse transcriptase assessed as reduction in RNA 5'-end directed cleavage using HTS3 substrate.
The target is the same in data set [7]. Kind of data set: Inhibition of RNase H activity of full length recombinant HIV1 reverse transcriptase assessed as reduction in nonspecific internal cleavage using HTS1 substrate. A digest of the protocol:
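Recombinant p66/p51 RT heterodimer. Fluorescent RNA/DNA duplex substrate HTS-1 measures internal cleavage. IC50 is the mean of at least three independent experiments.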

For data set [8] the target is unchanged. Briefly: Inhibition of re-constituted HIV1 reverse transcriptase RNase H domain fragment. A digest of the protocol:
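Secondary check using a catalytically active, isolated HIV RNase H domain fragment (reconstituted) with duplex substrate HTS-1.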

In data set [9] the target is Human immunodeficiency virus type 1 reverse transcriptase (Human immunodeficiency virus 1) (UniProt Q72547). Kind of data set: Inhibition of RNase H activity of full length recombinant HIV1 reverse transcriptase assessed as reduction in nonspecific internal cleavage up to 25 uM using HTS1 substrate.
Data set [10] in a line: Toxicity against human HeLa P4/R5 cells. The class given is cell-based.
Data set [11] addresses Human immunodeficiency virus type 1 reverse transcriptase (Human immunodeficiency virus 1) (UniProt Q72547). Kind of data set: Inhibition of re-constituted HIV1 reverse transcriptase RNase H domain fragment up to 25 uM. A digest of the protocol: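 Secondary check using a catalytically active, isolated HIV RNase H domain fragment (reconstituted) with duplex substrate HTS-1. […] Upper test concentration 25 µM.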

Take `Cn1c(Oc2ccccc2-c2ccccc2)cc(=O)n(O)c1=O`: the inhibition entry in data set [1], in [2] and in [3] was “inactive” each time. In addition, the IC50 result in [4], in data set [5] and in [6] was “Not Active” in each case.
For orientation: CC50 means the concentration at which the toxic effect on the cells reaches its halfway point. A lower CC50 goes with greater toxicity to the cells. Turning to `Cn1c(Nc2cccc(C3CCOC3)c2)cc(=O)n(O)c1=O` (configuration not stated), the IC50 result in data set [7], in data set [8], in data set [4], in data set [5] and in [6] was “Not Active” in each case. Further, the inhibition entry in data set [1], in data set [2], in data set [9], in data set [3] and in [11] was “inactive” in each case. Besides, the CC50 in data set [10] is more than 25 µM.
